# Measured values as given in ChEMBL document CHEMBL5724801, “EUbOPEN Chemogenomics Library - Multiplex” (2024).
# Values joined by “and” are separate entries in the source; they are usually repeats but may differ in a detail not shown here. Identical values can stand only once.
# Tested on: Fibroblast
# Assay: Multiplex assay against human fibroblast
# Type: toxicity, cell-based
# Summary of the method: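 On a CQ1 microscope at 37°C and 5% CO2, live cells were imaged after compound addition. They had been stained at seeding with Hoechst33342, BioTracker Green Microtubule Cytoskeleton Dye, MitoTracker Red and Annexin V Alexa Fluor 680. CellPathfinder machine-learning gating assigned cells to Hoechst high-intensity objects or normal cells, normal cells to healthy, pyknosed or fragmented nuclei, and pyknosed cells to mitotic or apoptotic. Tubulin, mitochondrial-mass and membrane-permeability phenotypes are per cents of healthy-nucleus cells.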
# [1] = 12 h, 1 µM, compound concentration 1 uM
# [2] = 12 h, 10 µM, compound concentration 10 uM
# [3] = 24 h, 1 µM, compound concentration 1 uM
# [4] = 24 h, 10 µM, compound concentration 10 uM
# [5] = 48 h, 1 µM, compound concentration 1 uM
# [6] = 48 h, 10 µM, compound concentration 10 uM
structure (smiles),measurement,setting,value
Cc1ccc(C(C)(O)c2nc3ccccc3s2)c(C)c1 (stereo unspecified),Population Apoptotic (%),[1],50% and 44%
same,Population Fragmented Nuclei (%),[1],8% and 22%
same,Population Healthy Nuclei (%),[1],78% and 48%
same,Population Hoechst High Intensity Objects (%),[1],0% and 5%
same,Population Membrane Permeable-Phenotype (%),[1],0% and 3%
same,Population Mitochondria Different-Phenotype (%),[1],5% and 6%
same,Population Mitotic Cells (%),[1],50% and 56%
same,Population Normal (%),[1],99% and 95%
same,Population Pyknosed Nuclei (%),[1],12% and 29%
same,Population Tubulin-Different-Phenotype (%),[1],29% and 36%
same,Total Cell Count,[1],125 and 180
same,Population Apoptotic (%),[2],44% and 22%
same,Population Fragmented Nuclei (%),[2],11% and 31%
same,Population Healthy Nuclei (%),[2],72% and 43%
same,Population Hoechst High Intensity Objects (%),[2],1% and 7%
same,Population Membrane Permeable-Phenotype (%),[2],0% and 15%
same,Population Mitochondria Different-Phenotype (%),[2],5% and 6%
same,Population Mitotic Cells (%),[2],56% and 77%
same,Population Normal (%),[2],98% and 92%
same,Population Pyknosed Nuclei (%),[2],16% and 25%
same,Population Tubulin-Different-Phenotype (%),[2],24% and 60%
same,Total Cell Count,[2],153 and 149
same,Population Apoptotic (%),[3],31% and 47%
same,Population Fragmented Nuclei (%),[3],13% and 25%
same,Population Healthy Nuclei (%),[3],73% and 54%
same,Population Hoechst High Intensity Objects (%),[3],0% and 5%
same,Population Membrane Permeable-Phenotype (%),[3],2% and 11%
same,Population Mitochondria Different-Phenotype (%),[3],7% and 5%
same,Population Mitotic Cells (%),[3],68% and 52%
same,Population Normal (%),[3],99% and 94%
same,Population Pyknosed Nuclei (%),[3],13% and 20%
same,Population Tubulin-Different-Phenotype (%),[3],22% and 43%
same,Total Cell Count,[3],139 and 173
same,Population Apoptotic (%),[4],55% and 38%
same,Population Fragmented Nuclei (%),[4],13% and 27%
same,Population Healthy Nuclei (%),[4],74% and 46%
same,Population Hoechst High Intensity Objects (%),[4],4% and 6%
same,Population Membrane Permeable-Phenotype (%),[4],3% and 12%
same,Population Mitochondria Different-Phenotype (%),[4],6% and 9%
same,Population Mitotic Cells (%),[4],44% and 61%
same,Population Normal (%),[4],95% and 93%
same,Population Pyknosed Nuclei (%),[4],12% and 25%
same,Population Tubulin-Different-Phenotype (%),[4],24% and 61%
same,Total Cell Count,[4],152 and 143
same,Population Apoptotic (%),[5],33% and 50%
same,Population Fragmented Nuclei (%),[5],16% and 28%
same,Population Healthy Nuclei (%),[5],73% and 57%
same,Population Hoechst High Intensity Objects (%),[5],4% and 3%
same,Population Membrane Permeable-Phenotype (%),[5],0% and 5%
same,Population Mitochondria Different-Phenotype (%),[5],3% and 6%
same,Population Mitotic Cells (%),[5],66% and 50%
same,Population Normal (%),[5],95% and 96%
same,Population Pyknosed Nuclei (%),[5],9% and 14%
same,Population Tubulin-Different-Phenotype (%),[5],16% and 39%
same,Total Cell Count,[5],129 and 174
same,Population Apoptotic (%),[6],53% and 43%
same,Population Fragmented Nuclei (%),[6],22% and 34%
same,Population Healthy Nuclei (%),[6],68% and 53%
same,Population Hoechst High Intensity Objects (%),[6],7%
same,Population Membrane Permeable-Phenotype (%),[6],2% and 7%
same,Population Mitochondria Different-Phenotype (%),[6],6% and 7%
same,Population Mitotic Cells (%),[6],46% and 56%
same,Population Normal (%),[6],92%
same,Population Pyknosed Nuclei (%),[6],9% and 12%
same,Population Tubulin-Different-Phenotype (%),[6],27% and 64%
same,Total Cell Count,[6],156 and 143
